From ChEMBL document CHEMBL2396584, “Semisynthesis, cytotoxicity, antiviral activity, and drug interaction liability of 7-O-methylated analogues of flavonolignans from milk thistle” (Bioorg Med Chem, 2013)
Active and inactive are the calls of the source. The calls are words filed in the database; no cut-off is given here.

Experiments:
[1] = system: Hepatitis C virus; assay: Antiviral activity against HCV JFH-1 infected in human Huh7.5.1 cells assessed as viral core protein expression at 0.8 to 8 uM after 72 hrs by Western blot analysis; assay type: functional, organism-based; conditions: Hepacivirus hominis, Huh-7
[2] = Cytotoxicity against human Huh7.5.1 cells after 72 hrs; assay type: functional, cell-based; conditions: Huh-7, 72 h
Outline: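 Huh7.5.1 hepatoma cells were seeded at 10,000 per well and incubated overnight. They were then exposed to nine concentrations from 0 to 62.5 μM. Viability was read after 72 h with an ATPlite assay. Each point was run in three replicates, and IC50 was derived by linear regression.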

[3] = Inhibition of UGT in human liver microsomes using 4-methylumbelliferone as substrate after 10 mins by fluorescence analysis; assay type: ADME, Microsome
Outline: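 Pooled human liver microsomes (0.4 mg/mL) were incubated with 4-MU (100 μM), compound at 10 or 100 μM, 0.05% BSA, and 0.1 M Tris–HCl pH 7.5 with 5 mM MgCl2. The reaction was started with UDPGA (4 mM), and 4-MU depletion was followed by fluorescence over 10 min. Vehicle was 0.2% MeOH and diclofenac (400 μM) was the positive control. Data are means ± SD of triplicate incubations.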

[4] = system: Hepatitis C virus; assay: Antiviral activity against HCV JFH-1 infected in human Huh7.5.1 cells assessed as viral core protein expression at 1.6 to 16.1 uM after 72 hrs by Western blot analysis; assay type: functional, organism-based; conditions: Hepacivirus hominis, Huh-7
[5] = system: Hepatitis C virus; assay: Antiviral activity against HCV JFH-1 infected in human Huh7.5.1 cells assessed as viral core protein expression at 6 to 60.3 uM after 72 hrs by Western blot analysis; assay type: functional, organism-based; conditions: Hepacivirus hominis, Huh-7
[6] = system: Hepatitis C virus; assay: Antiviral activity against HCV JFH-1 infected in human Huh7.5.1 cells assessed as viral core protein expression at 12.4 to 124.2 uM after 72 hrs by Western blot analysis; assay type: functional, organism-based; conditions: Hepacivirus hominis, Huh-7
[7] = target: Cytochrome P450 2C9 (Homo sapiens, UniProt P11712); assay: Inhibition of CYP2C9 in human liver microsomes using (S)-warfarin as substrate after 30 mins; assay type: ADME, Microsome; conditions: 0.5 h
[8] = system: Hepatitis C virus; assay: Antiviral activity against HCV JFH-1 infected in human Huh7.5.1 cells assessed as viral core protein expression at 6.2 to 62.1 uM after 72 hrs by Western blot analysis; assay type: functional, organism-based; conditions: Hepacivirus hominis, Huh-7

Chain of Cytochrome P450 2C9 (P11712 whole entry): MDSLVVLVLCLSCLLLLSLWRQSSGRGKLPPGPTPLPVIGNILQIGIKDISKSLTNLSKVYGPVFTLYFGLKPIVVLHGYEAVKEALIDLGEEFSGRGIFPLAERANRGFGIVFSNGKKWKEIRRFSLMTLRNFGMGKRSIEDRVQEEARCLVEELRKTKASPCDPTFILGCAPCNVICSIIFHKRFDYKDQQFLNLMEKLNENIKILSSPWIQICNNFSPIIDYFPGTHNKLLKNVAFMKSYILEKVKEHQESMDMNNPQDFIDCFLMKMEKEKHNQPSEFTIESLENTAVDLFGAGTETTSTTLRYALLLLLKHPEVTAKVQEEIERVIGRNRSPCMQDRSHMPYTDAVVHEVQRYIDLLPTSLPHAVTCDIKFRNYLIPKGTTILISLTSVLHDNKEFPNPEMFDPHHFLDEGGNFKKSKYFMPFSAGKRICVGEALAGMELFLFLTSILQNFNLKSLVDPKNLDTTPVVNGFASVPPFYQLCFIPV

COc1cc(O)c2c(c1)O[C@H](c1ccc3c(c1)O[C@@H](c1ccc(O)c(OC)c1)[C@H](CO)O3)[C@@H](O)C2=O
Activity [1]: Active
IC50 [2]: 12.7 µM
inhibition (INH) [3]: Active

COc1cc(O)c2c(c1)O[C@H](c1ccc3c(c1)O[C@H](CO)[C@@H](c1ccc(O)c(OC)c1)O3)[C@@H](O)C2=O
Activity [1]: Active
IC50 [2]: 13.2 µM

COc1cc(O)c2c(c1)O[C@H](c1ccc3c(c1)O[C@@H](CO)[C@H](c1ccc(O)c(OC)c1)O3)[C@@H](O)C2=O
Activity [4]: Active
IC50 [2]: 18 µM

COc1cc(O)c2c(c1)O[C@H](c1cc(O)c3c(c1)[C@@H](CO)[C@H](c1ccc(O)c(OC)c1)O3)[C@@H](O)C2=O
IC50 [2]: 66.4 µM
Activity [5]: Active

COc1cc(O)c2c(c1)O[C@H](c1ccc(O)c3c1[C@@H](CO)[C@H](c1ccc(O)c(OC)c1)O3)[C@@H](O)C2=O
IC50 [2]: 27.6 µM
Activity [6]: Active

COc1cc(O)c2c(c1)O[C@H](C1=C[C@H]3C(=O)[C@]4(O)OC[C@H]([C@H]3c3ccc(O)c(OC)c3)[C@H]14)[C@@H](O)C2=O
Activity [1]: Active
IC50 [2]: 9.4 µM
inhibition (INH) [3]: Active

COc1cc(O)c2c(c1)O[C@H](c1ccc3c(c1)O[C@H](c1ccc(O)c(OC)c1)[C@@H](CO)O3)[C@@H](O)C2=O
Activity [1]: Active
IC50 [2]: 9.5 µM
inhibition (INH) [3]: Active

O=C(O)Cc1ccccc1Nc1c(Cl)cccc1Cl [DICLOFENAC]
inhibition (INH) [3]: 56%

COc1cc([C@H]2Oc3ccc([C@H]4Oc5cc(O)cc(O)c5C(=O)[C@@H]4O)cc3O[C@@H]2CO)ccc1O [ISOSILYBIN A]
IC50 [2]: 80 µM
inhibition (INH) [7]: Not Active
Activity [8]: Active

COc1cc([C@@H]2Oc3ccc([C@H]4Oc5cc(O)cc(O)c5C(=O)[C@@H]4O)cc3O[C@H]2CO)ccc1O [ISOSILYBIN B]
Activity [4]: Active
IC50 [2]: 27 µM

COc1cc([C@@H]2Oc3c(O)ccc([C@H]4Oc5cc(O)cc(O)c5C(=O)[C@@H]4O)c3[C@H]2CO)ccc1O [ISOSILYCHRISTIN]
IC50 [2]: > 130 µM
Activity [6]: inactive

Oc1ccc(/C=C/c2cc(O)cc(O)c2)cc1 [RESVERATROL]
IC50 [2]: 10.6 µM

COc1cc(C2Oc3c(O)cc([C@H]4Oc5cc(O)cc(O)c5C(=O)[C@@H]4O)cc3C2CO)ccc1O (some centres not stated) [SILICRISTIN]
IC50 [2]: > 130 µM
Activity [6]: inactive

COc1cc([C@@H]2[C@H]3CO[C@@]4(O)C(=O)[C@@H]2C=C([C@H]2Oc5cc(O)cc(O)c5C(=O)[C@@H]2O)[C@@H]34)ccc1O [SILIDIANIN]
IC50 [2]: > 130 µM
Activity [6]: inactive
inhibition (INH) [3]: Active

COc1cc([C@H]2Oc3cc([C@H]4Oc5cc(O)cc(O)c5C(=O)[C@@H]4O)ccc3O[C@@H]2CO)ccc1O [SILYBIN A]
IC50 [2]: 80 µM
inhibition (INH) [3]: Active
Activity [8]: Active

COc1cc([C@@H]2Oc3cc([C@H]4Oc5cc(O)cc(O)c5C(=O)[C@@H]4O)ccc3O[C@H]2CO)ccc1O [SILYBIN B]
IC50 [2]: 68.7 µM
inhibition (INH) [3]: Active
Activity [8]: Active
